This note sets out measurements from PubChem BioAssay AID488910 (Broad Institute, 2010).

Out of some 20,000 compounds screened, about 25 (0.1%) were called active. The entries come from a sample that favours actives as a whole. Unmarked numbers belong to inactive results.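 Rule for the calls: active = mean replicate protection from cytokine-induced ATP loss at least 50% and at least 75% of replicates each reaching 50%; inconclusive = meets only one of the two criteria, mean or replicate share; inactive = fails both the mean and replicate share criteria.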

The assay in a line: protection of INS-1E cells from cytokine death, primary screen, ATP luminescence, single point (AID 488910). The following applies: INS-1E cytokine-induced death, 48 h, at 10 µM, hits give high values, normalised: neutral wells 0, positive control 100. Summed up: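 Material: INS-1E rat cells; Quantity: 8000 cells/well; Buffer or medium: phenol-red-free RPMI with 5% fetal bovine serum; Probe or stimulus: cytokine cocktail of IFN-γ, TNF-α and IL-1β; Compound dosing: single test concentration per compound, delivered by pin transfer; Incubation: 48 h co-treatment, 10 min post-lysis read; Signal: CellTiter-Glo luminescence.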
For the compound `C[C@H]1CN([C@@H](C)CO)C(=O)c2cccc(NC(=O)C3CCCCC3)c2O[C@H]1CN(C)C(=O)NC1CCCCC1`, the protection from cytokine-induced ATP loss was 6.52%.
With `O=C(NO)c1cccc(C(=O)N/N=C/c2c(F)c(F)c(F)c(F)c2F)c1`, the protection from cytokine-induced ATP loss is -2.52%.
The figure for `CC(C)NC(=O)Nc1ccc2c(c1)C(=O)N([C@@H](C)CO)C[C@H](C)[C@@H](CN(C)S(C)(=O)=O)O2` is 2.67%.
For `COc1ccc(NC(=O)N(C)C[C@@H]2Oc3ccc(NC(=O)Cn4cnnn4)cc3C(=O)N([C@H](C)CO)C[C@@H]2C)cc1` the value was 6.28%; for `C[C@@H]1CN([C@@H](C)CO)C(=O)c2cccc(NC(=O)C3CC3)c2O[C@@H]1CN(C)Cc1ccccc1`, 1.55%.
For `C[C@H](CO)N1C[C@H](C)[C@H](CN(C)Cc2ccc3c(c2)OCO3)Oc2c(NC(=O)NC3CCCCC3)cccc2C1=O` the value was -16.1%; for `Cc1ccc(S(=O)(=O)N(C)C[C@H]2Oc3ccc(NS(=O)(=O)c4ccccc4)cc3CC(=O)N([C@@H](C)CO)C[C@H]2C)cc1`, -6.07%.
For `C[C@@H]1CN([C@@H](C)CO)C(=O)c2cc(NC(=O)Cn3cnnn3)ccc2O[C@H]1CN(C)Cc1ccc(C(F)(F)F)cc1`, the protection from cytokine-induced ATP loss is -4.67%.
For `Cc1noc(C)c1NC(=O)Nc1ccc2c(c1)CC(=O)N([C@H](C)CO)C[C@@H](C)[C@@H](CN(C)Cc1ccc(C(F)(F)F)cc1)O2` the value was 10.5%; for `C[C@H](CO)N1C[C@H](C)[C@H](CN(C)S(C)(=O)=O)Oc2ccc(NC(=O)Nc3ccc(F)cc3)cc2C1=O`, 2.55%.
The figure for `Cc1noc(C)c1NC(=O)N(C)C[C@H]1Oc2ccc(NC(=O)C3CCCCC3)cc2CC(=O)N([C@@H](C)CO)C[C@H]1C` is 4.09%; for `C[C@H](CO)N1C[C@H](C)[C@H](CN(C)Cc2ccncc2)Oc2ccc(NS(=O)(=O)c3cn(C)cn3)cc2C1=O` it is -2.95%; for `C[C@H]1CN([C@@H](C)CO)C(=O)Cc2cc(NC(=O)NC3CCCCC3)ccc2O[C@@H]1CN(C)Cc1ccc(Oc2ccccc2)cc1` it is -49.9%.
The figure for `Cc1noc(C)c1NC(=O)Nc1ccc2c(c1)C(=O)N([C@@H](C)CO)C[C@H](C)[C@H](CN(C)Cc1ccc(-c3ccccc3)cc1)O2` is -3.13%.
As for `C[C@H](CO)N1C[C@H](C)[C@@H](CN(C)Cc2ccc3c(c2)OCO3)Oc2c(cccc2N(C)C)C1=O`, the protection from cytokine-induced ATP loss is -11%.
For `COc1ccc(NC(=O)N(C)C[C@@H]2Oc3c(NS(C)(=O)=O)cccc3C(=O)N([C@H](C)CO)C[C@H]2C)cc1` the value was 3.08%.
For `C[C@H]1CN([C@@H](C)CO)C(=O)Cc2cc(NC(=O)Nc3ccc(C(F)(F)F)cc3)ccc2O[C@@H]1CN(C)S(=O)(=O)c1ccc(Cl)cc1` the value was -4.37%; for `CC(C)NC(=O)N(C)C[C@@H]1Oc2c(cccc2N(C)C)C(=O)N([C@@H](C)CO)C[C@H]1C`, 10.2%; for `C[C@H](CO)N1C[C@H](C)[C@@H](CN(C)Cc2ccc(Cl)c(Cl)c2)Oc2ccc(NS(=O)(=O)c3ccccc3)cc2C1=O`, -24.5%.
For `Cc1noc(C)c1S(=O)(=O)Nc1ccc2c(c1)CC(=O)N([C@H](C)CO)C[C@H](C)[C@H](CN(C)S(=O)(=O)c1cn(C)cn1)O2` the value was 15.3%; for `Cc1ccc(S(=O)(=O)N(C)C[C@H]2Oc3c(NS(=O)(=O)c4cccs4)cccc3C(=O)N([C@@H](C)CO)C[C@@H]2C)cc1`, -3.52%.
Turning to `COc1ccc(S(=O)(=O)Nc2ccc3c(c2)CC(=O)N([C@H](C)CO)C[C@@H](C)[C@@H](CN(C)C(=O)Nc2cccc4ccccc24)O3)cc1`, the protection from cytokine-induced ATP loss was 0.838%.
As to `Cc1noc(C)c1NC(=O)Nc1ccc2c(c1)C(=O)N([C@@H](C)CO)C[C@@H](C)[C@@H](CN(C)CC1CCCCC1)O2`, the protection from cytokine-induced ATP loss is 3.33%.
The figure for `C[C@@H]1CN([C@H](C)CO)C(=O)Cc2cc(NC(=O)Nc3cccc4ccccc34)ccc2O[C@@H]1CN(C)Cc1ccc(C(F)(F)F)cc1` is -18.8%.
For `CC(C)NC(=O)Nc1cccc2c1O[C@@H](CN(C)Cc1ccc(C(=O)O)cc1)[C@@H](C)CN([C@H](C)CO)C2=O` the value was 5.94%; for `COc1ccc(S(=O)(=O)N(C)C[C@H]2Oc3ccc(NC(=O)Nc4c(C)noc4C)cc3CC(=O)N([C@@H](C)CO)C[C@H]2C)cc1`, 6.69%; for `C[C@@H]1CN([C@H](C)CO)C(=O)Cc2cc(NS(=O)(=O)c3cccs3)ccc2O[C@@H]1CN(C)Cc1ccc(C(=O)O)cc1`, 5.4%.
Consider `C[C@@H]1CN([C@@H](C)CO)C(=O)c2cc(NC(=O)C3CCCCC3)ccc2O[C@@H]1CN(C)Cc1ccc(C(=O)O)cc1`, for which the protection from cytokine-induced ATP loss is 3.82%.
For `C[C@@H]1CN([C@@H](C)CO)C(=O)c2cccc(NC(=O)C3CC3)c2O[C@@H]1CN(C)C` the value was 3.84%.
For `C[C@H]1CN([C@@H](C)CO)C(=O)Cc2cc(NS(=O)(=O)c3cccs3)ccc2O[C@@H]1CN(C)S(=O)(=O)c1cn(C)cn1` the value was 6.75%.
For `CC(C)NC(=O)N(C)C[C@H]1Oc2c(NS(C)(=O)=O)cccc2C(=O)N([C@@H](C)CO)C[C@H]1C` the value was 12.8%.
`C[C@H](CO)N1C[C@H](C)[C@H](CN(C)C(=O)Nc2ccc(C(F)(F)F)cc2)Oc2ccc(NS(=O)(=O)c3cn(C)cn3)cc2CC1=O`: the protection from cytokine-induced ATP loss was 19%.
In the case of `C[C@@H]1CN([C@@H](C)CO)C(=O)c2cc(NC(=O)CCCN(C)C)ccc2O[C@H]1CN(C)Cc1ccccc1`, the protection from cytokine-induced ATP loss is -3.08%.
The figure for `C[C@H]1CN([C@@H](C)CO)C(=O)c2cc(NC(=O)C3CCCCC3)ccc2O[C@H]1CN(C)S(=O)(=O)c1cn(C)cn1` is 2.64%.
The figure for `C[C@@H]1CN([C@@H](C)CO)C(=O)Cc2cc(NC(=O)Cn3cnnn3)ccc2O[C@@H]1CN(C)S(=O)(=O)c1cn(C)cn1` is 10.1%.
The figure for `C[C@@H]1CN([C@H](C)CO)C(=O)c2cccc(NC(=O)c3cnccn3)c2O[C@@H]1CN(C)Cc1ccncc1` is 3.26%; for `C[C@@H]1CN([C@@H](C)CO)C(=O)Cc2cc(NS(=O)(=O)c3cccs3)ccc2O[C@@H]1CN(C)S(=O)(=O)c1ccc(F)cc1` it is 4.38%.
`COc1ccc(NC(=O)N(C)C[C@H]2Oc3ccc(N(C)C)cc3C(=O)N([C@H](C)CO)C[C@H]2C)cc1`: the protection from cytokine-induced ATP loss is 1.38%.
For `C[C@@H]1CN([C@@H](C)CO)C(=O)c2cc(NS(=O)(=O)c3ccc(Cl)cc3)ccc2O[C@H]1CN(C)C(=O)Nc1ccc(C(F)(F)F)cc1` the value was -4.38%; for `C[C@@H]1CN([C@@H](C)CO)C(=O)c2cc(NS(=O)(=O)c3ccccc3)ccc2O[C@@H]1CN(C)Cc1ccc(C(=O)O)cc1`, 5.28%.
Turning to `C[C@H](CO)N1C[C@H](C)[C@H](CN(C)Cc2ccccc2)Oc2ccc(NC(=O)CCCCCC(=O)Nc3ccccc3N)cc2C1=O`, the protection from cytokine-induced ATP loss was -0.781%.
For `C[C@@H]1CN([C@@H](C)CO)C(=O)Cc2cc(NS(=O)(=O)c3cccs3)ccc2O[C@@H]1CN(C)C(=O)Nc1ccc(C(F)(F)F)cc1`, the protection from cytokine-induced ATP loss is -9.39%.
On to `C[C@@H]1CN([C@@H](C)CO)C(=O)Cc2cc(NC(=O)Nc3ccc(F)cc3)ccc2O[C@@H]1CN(C)S(=O)(=O)c1ccccc1`, for which the protection from cytokine-induced ATP loss was 13.1%.
For `COC(=O)CCCCCCC(=O)N/N=C/c1cccc(Br)c1` the value was 21.3%; for `Cc1noc(C)c1NC(=O)N(C)C[C@H]1OCCCC[C@@H](C)Oc2ccc(NC(=O)NC(C)C)cc2C(=O)N([C@H](C)CO)C[C@@H]1C`, -5.7%; for `COc1ccc(NC(=O)N(C)C[C@H]2Oc3c(NC(=O)C4CC4)cccc3C(=O)N([C@@H](C)CO)C[C@@H]2C)cc1`, -1.85%.
The figure for `Cc1noc(C)c1S(=O)(=O)N(C)C[C@H]1OCCCC[C@@H](C)Oc2ccc(NC(=O)C3CCCCC3)cc2C(=O)N([C@H](C)CO)C[C@@H]1C` is 8.15%; for `C[C@@H]1CN([C@@H](C)CO)C(=O)c2cccc(NS(=O)(=O)c3cccs3)c2O[C@H]1CN(C)Cc1ccncc1` it is 4.56%.
Regarding `COc1ccc(NC(=O)Nc2ccc3c(c2)C(=O)N([C@@H](C)CO)C[C@@H](C)[C@H](CN(C)Cc2ccc(Cl)c(Cl)c2)O3)cc1`, the protection from cytokine-induced ATP loss is -22.1%.
For `C[C@H]1CN([C@@H](C)CO)C(=O)c2cccc(NC(=O)C3CCOCC3)c2O[C@H]1CN(C)S(C)(=O)=O` the value was 10.3%.
The figure for `COc1ccc(NC(=O)N(C)C[C@@H]2Oc3ccc(NC(=O)CCCN(C)C)cc3CC(=O)N([C@H](C)CO)C[C@H]2C)cc1` is 7.7%; for `C[C@@H]1CN([C@@H](C)CO)C(=O)c2cccc(NC(=O)Nc3cccc4ccccc34)c2O[C@@H]1CN(C)CC1CC1` it is 2.15%; for `C[C@H](CO)N1C[C@H](C)[C@H](CN(C)Cc2ccccc2)Oc2ccc(NC(=O)Cc3ccccc3)cc2C1=O` it is 0.0546%.
Regarding `Cc1ccc(S(=O)(=O)Nc2ccc3c(c2)CC(=O)N([C@H](C)CO)C[C@@H](C)[C@H](CN(C)S(=O)(=O)c2c(C)noc2C)O3)cc1`, the protection from cytokine-induced ATP loss was 3.93%.
The figure for `CC(C)NC(=O)Nc1ccc2c(c1)CC(=O)N([C@H](C)CO)C[C@@H](C)[C@@H](CN(C)C(=O)Nc1ccc3c(c1)OCO3)O2` is 9.22%; for `C[C@@H]1CN([C@H](C)CO)C(=O)c2cccc(NC(=O)Nc3ccccc3)c2O[C@H]1CN(C)Cc1ccccc1` it is 3.52%.
